The nature of assay [1]: Inhibition of NOS in Sprague-Dawley rat brain homogenate assessed as conversion of oxy-hemoglobin to met-hemoglobin. Format: tissue-based. The procedure, abridged:
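Brain of male Sprague-Dawley rat homogenised in HEPES/sucrose/EDTA/DTT with protease inhibitors and PMSF; the 12,000g supernatant is the enzyme source. Mix holds 500 µM HEPES, 250 µM CaCl2, homogenate from 2.36 mg tissue and 5% DMSO. Pre-incubated 3 min at 37 °C, then started with oxyHb 1.09 µM, NADPH 100 µM and L-arginine 100 µM. Scanned 390–430 nm every 10 s for 10 min; metHb taken as A401−A411. IC50 from rate versus log concentration.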

The species named for assay [2] is Rattus norvegicus. Description: Ratio of IC50 for aminoguanidine to IC50 for drug for NOS in Sprague-Dawley rat brain homogenate. The class given is tissue-based.
For assay [3], the species on record is Papio hamadryas. As to the kind of experiment: Inhibition of MAOB from baboon liver at 100 uM by spectrophotometry.
For assay [4], the species on record is Papio hamadryas. As to the kind of experiment: Inhibition of MAOB from baboon liver at 30 uM by spectrophotometry.
Assay [5] addresses T1, Amine oxidase [flavin-containing] B (Mus musculus, UniProt Q8BW75).
T1 sequence (Q8BW75 whole entry): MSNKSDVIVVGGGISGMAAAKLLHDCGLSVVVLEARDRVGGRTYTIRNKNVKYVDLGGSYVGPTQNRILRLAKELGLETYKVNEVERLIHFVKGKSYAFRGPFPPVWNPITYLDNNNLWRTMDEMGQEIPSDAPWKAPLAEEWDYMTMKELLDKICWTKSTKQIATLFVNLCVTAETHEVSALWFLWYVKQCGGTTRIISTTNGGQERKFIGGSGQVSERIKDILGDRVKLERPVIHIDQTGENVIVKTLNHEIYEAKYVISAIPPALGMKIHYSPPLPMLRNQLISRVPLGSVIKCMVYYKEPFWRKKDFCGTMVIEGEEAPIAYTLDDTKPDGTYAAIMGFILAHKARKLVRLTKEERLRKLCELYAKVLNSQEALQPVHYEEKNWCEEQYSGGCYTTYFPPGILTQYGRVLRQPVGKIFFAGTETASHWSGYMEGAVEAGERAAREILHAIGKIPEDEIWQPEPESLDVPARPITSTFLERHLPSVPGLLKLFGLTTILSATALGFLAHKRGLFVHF
As to the kind of experiment: Inhibition of mouse brain MAOB.

Assay [6] is described as follows: Inhibition of MAOB from baboon liver by spectrophotometry. Set-up: species or system Papio hamadryas. The procedure, abridged: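 Mitochondrial fraction of baboon liver (no MAO-A activity, so no clorgyline), 0.15 mg protein/mL in 100 mM sodium phosphate pH 7.4. Substrate MMTP 50 µM, 4% DMSO final. Incubated 37 °C for 10 min, then stopped with perchloric acid and centrifuged. MMDP+ read at 420 nm. At least eight concentrations over 3 orders of magnitude; IC50 from sigmoidal fit, mean ± SEM of duplicates.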

Assay [7] in a line: Inhibition of recombinant NOS from rat brain.

Broadly, the IC50 is the concentration at which inhibition is half-maximal. By inhibition is commonly meant the percentage by which the read-out fell short of the control. One may read the Ki as the equilibrium dissociation constant of an inhibitor or competing ligand from its target.

With `Cn1c(=O)c2nc(-c3ccccc3)cnc2n(C)c1=O`, in assay [1], the IC50 was 443 µM. In assay [2], the Ratio IC50 was determined as 23. The same compound returned an inhibition in assay [3] of 12.2%.

On to `Cn1c(N)c(/N=C/c2ccccc2)c(=O)n(C)c1=O`, for which the inhibition in assay [4] is 17.8%. The IC50 in assay [1] turned out to be 467 µM. Besides, the Ratio IC50 in assay [2] stood at 23.

On to `Cn1c(=O)c2c(nc(/C=C/c3cccc(Cl)c3)n2C)n(C)c1=O`, for which the affinity in assay [5] corresponds to a Ki of 0.1 µM.

In assay [6], `Cn1c(=O)c2nc(-c3cccc(Cl)c3)cnc2n(C)c1=O` returned an IC50 of 4.89 µM and a Ki of 2.82 µM.

Regarding `Nc1nc(N)c2c(n1)NCC(c1ccccc1)N2` (configuration not stated), the IC50 in assay [7] turned out to be 6 µM.

For the compound `Cn1c(N)c(/N=C/c2cccc(Cl)c2)c(=O)n(C)c1=O`, the IC50 was 7.03 µM in assay [6] and 6970 µM in assay [1]. In assay [6], the Ki stood at 4.06 µM.

Regarding `Cn1c(N)c(/N=C/C=C/c2cccc(Cl)c2)c(=O)n(C)c1=O`, in assay [6], the IC50 was 0.602 µM and the Ki came to 0.348 µM. Moreover, the IC50 in assay [1] amounted to 577 µM.

In the case of `Cn1c(=O)c2nc(/C=C/c3cccc(Cl)c3)cnc2n(C)c1=O`, the IC50 amounted to 0.314 µM in assay [6] and 1060 µM in assay [1]. The Ki in assay [6] was 0.181 µM.

`C[C@H](O)[C@H](O)C1CNc2nc(N)nc(N)c2N1` (some centres not stated): the inhibition constant (Ki) in assay [7] amounted to 0.013 µM.

In assay [6], `Cn1c(N)c(/N=C/C=C/c2ccccc2)c(=O)n(C)c1=O` registered an IC50 of 12.1 µM and an inhibition constant (Ki) of 6.96 µM.

For the origin of these results see ChEMBL document CHEMBL1152650, “Synthesis and in vitro evaluation of pteridine analogues as monoamine oxidase B and nitric oxide synthase inhibitors” (Bioorg Med Chem, 2009).
